Reference: ChEMBL document CHEMBL1121717, “Tetrahydro-2-benzoxepins: a novel family of hypotensives” (1981)
Calls of active or inactive are those of the source. The calls are words filed in the database; no cut-off is given here.

Columns and labels:
Felis catus [1] = assay: Effect of compound on sympathetic nerve activity was measured in baroreceptor denervated cats at time 40min, after iv administration of 1.0 mg/kg; assay type: functional
How it was run: (§1)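 Cats of either sex anesthetized i.p. with sodium diallylbarbituric acid (60 mg/kg) plus urethane (240 mg/kg), placed in stereotaxic frame, tracheal tube inserted; femoral artery cannulated for arterial pressure, femoral vein for drug. Sympathetic activity recorded from preganglionic splanchnic nerve. 1.0 mg/kg iv; n = 6 treated, n = 8 vehicle; MAP, HR and % SNA (0 min = 100) read at 0–60 min; mean ± error.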

Felis catus [2] = assay: Effect of compound on heart rate was measured in baroreceptor denervated cats at time 60min, after iv administration of 1.0 mg/kg; assay type: functional; how it was run: as §1
Felis catus [3] = assay: Effect of compound on blood pressure was measured in baroreceptor denervated cats at time 10min, after iv administration of 1.0 mg/kg; assay type: functional; how it was run: as §1
Felis catus [4] = assay: Effect of compound on heart rate was measured in baroreceptor denervated cats at time 10min, after iv administration of 1.0 mg/kg; assay type: functional; how it was run: as §1
Felis catus [5] = assay: Effect of compound on sympathetic nerve activity was measured in baroreceptor denervated cats at time 60min, after iv administration of 1.0 mg/kg; assay type: functional; how it was run: as §1
Felis catus [6] = assay: Effect of compound on sympathetic nerve activity was measured in baroreceptor denervated cats at time 20min, after iv administration of 1.0 mg/kg; assay type: functional; how it was run: as §1
Felis catus [7] = assay: Effect of compound on heart rate was measured in baroreceptor denervated cats at time 0min, after iv administration of 1.0 mg/kg; assay type: functional; how it was run: as §1
Felis catus [8] = assay: Effect of compound on blood pressure was measured in baroreceptor denervated cats at time 5min, after iv administration of 1.0 mg/kg; assay type: functional; how it was run: as §1
Rattus norvegicus [9] = assay: Oral hypotensive activity of compound was tested in conscious rats after oral administration at 50 mg/Kg dose; -49/-52; assay type: functional, organism-based
Felis catus [10] = assay: Effect of compound on blood pressure was measured in baroreceptor denervated cats at time 60min, after iv administration of 1.0 mg/kg; assay type: functional; how it was run: as §1
Felis catus [11] = assay: Effect of compound on sympathetic nerve activity was measured in baroreceptor denervated cats at time 10min, after iv administration of 1.0 mg/kg; assay type: functional; how it was run: as §1
Felis catus [12] = assay: Effect of compound on blood pressure was measured in baroreceptor denervated cats at time 20min, after iv administration of 1.0 mg/kg; assay type: functional; how it was run: as §1
Felis catus [13] = assay: Effect of compound on heart rate was measured in baroreceptor denervated cats at time 20min, after iv administration of 1.0 mg/kg; assay type: functional; how it was run: as §1
Felis catus [14] = assay: Effect of compound on sympathetic nerve activity was measured in baroreceptor denervated cats at time 0min, after iv administration of 1.0 mg/kg; assay type: functional; how it was run: as §1
Felis catus [15] = assay: Effect of compound on blood pressure was measured in baroreceptor denervated cats at time 0 min, after iv administration of 1.0 mg/kg; assay type: functional; how it was run: as §1
Felis catus [16] = assay: Effect of compound on heart rate was measured in baroreceptor denervated cats at time 40min, after iv administration of 1.0 mg/kg; assay type: functional; how it was run: as §1
Felis catus [17] = assay: Effect of compound on blood pressure was measured in baroreceptor denervated cats at time 40min, after iv administration of 1.0 mg/kg; assay type: functional; how it was run: as §1
Felis catus [18] = assay: Effect of compound on heart rate was measured in baroreceptor denervated cats at time 5min, after iv administration of 1.0 mg/kg; assay type: functional; how it was run: as §1
Rattus norvegicus [19] = assay: Oral hypotensive activity of compound was tested in conscious rats after oral administration at 5 mg/Kg dose; -24/-9; assay type: functional, organism-based
Felis catus [20] = assay: Effect of compound on sympathetic nerve activity was measured in baroreceptor denervated cats at time 5min, after iv administration of 1.0 mg/kg; assay type: functional; how it was run: as §1

COc1cc2c(cc1OC)C(CCN1CCN(c3ccc(F)cc3)CC1)OCCC2.Cl (stereo not given) was tested, and the SNA (Felis catus [1]) was 88%, the HR (Felis catus [2]) was 232 and the MAP (Felis catus [3]) was 85. For the same compound, the HR (Felis catus [4]) was 230, the SNA (Felis catus [5]) was 96% and the SNA (Felis catus [6]) was 86%. For the same compound, the HR (Felis catus [7]) was 229, the MAP (Felis catus [8]) was 75 and the Delta blood pressure (Rattus norvegicus [9]) was “Active”. It also gave an MAP (Felis catus [10]) of 109, an SNA (Felis catus [11]) of 76% and an MAP (Felis catus [12]) of 95. It also gave an HR (Felis catus [13]) of 230, an SNA (Felis catus [14]) of 100% and an MAP (Felis catus [15]) of 131. It also gave an HR (Felis catus [16]) of 231, an MAP (Felis catus [17]) of 107 and an HR (Felis catus [18]) of 229. The Delta blood pressure (Rattus norvegicus [19]) was “Active” and the SNA (Felis catus [20]) was 72%.
